{
  "source": "ChEMBL document CHEMBL4145684",
  "about": "(J Med Chem, 2018)",
  "system": "Rattus norvegicus",
  "assay": "Reduction in uterine wet weight in ethynyl estradiol-stimulated CD-IGS rat at 200 mg/kg, po dosed daily for 3 days by gavage followed 15 mins later by 0.1 mg/kg, po ethynyl estradiol and measured 24 hrs after last dose by immature rat uterine wet weight assay",
  "format": "functional",
  "method_in_brief": "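Female immature CD-IGS rats, 21 days old on arrival. Compound or vehicle was given orally by gavage once daily for 3 days, and oral ethynyl estradiol at 0.1 mg/kg followed each dose by 15 min. On day 4, 24 h after dosing, plasma was taken for PK, then the uterus was removed and weighed. % reduction = 100 × (VehicleEE − Cpd)/(VehicleEE − Vehicle).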",
  "data": [
    {"smiles": "C[C@]12CC[C@@H]3c4ccc(O)cc4C[C@@H](CCCCCCCCC[S+]([O-])CCCC(F)(F)C(F)(F)F)[C@H]3[C@@H]1CC[C@@H]2O", "note": "(stereo partly specified) [FULVESTRANT]", "values": [
      {"measurement": "inhibition (INH)", "result": 110, "unit": "%"}
    ]}
  ]
}
